Screens from PubChem BioAssay.
Shown are actives, neighbours in structure and some others; about 3% of the full set was active somewhere.
Measles CPE = protection of cells from measles virus; 1.5% of 140,000 active; Measles virus-infected cells, CPE protection, absorbance; protection (pct of control), % at 4 µM; in the data active = protection mostly above about 24%, no sharp cut-off; inactive = mostly below about 26%
Yeast growth inh = reduces growth of yeast BB579 in restrictive medium; S. cerevisiae BB579 growth, OD615, 48 h; inhibition, % at 10 µM; 0.51% of 140,000 active; AID 804;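 active = inhibition above a set limit, 3 SD over the mean compound inhibition, cut at about 44% in these data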
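Test system: DeaD yeast strain BB579 / Buffer or medium: restrictive glucose-based CSMM-D medium / Doses: single 10 µM dose / Schedule: 4 h cell preincubation, 48 h compound exposure, 30 °C humidified / Technique: culture absorbance at 615 nm / Controls: amphotericin B positive control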
sEH inhibitor = soluble epoxide hydrolase (human) inhibition; P34913; recombinant human sEH enzymatic activity assay; inhibition, % at 2 µM; 0.34% of 91,000 active; AID 707; in the data active = inhibition above about 80%
Target sequence (P34913 whole entry, looked up): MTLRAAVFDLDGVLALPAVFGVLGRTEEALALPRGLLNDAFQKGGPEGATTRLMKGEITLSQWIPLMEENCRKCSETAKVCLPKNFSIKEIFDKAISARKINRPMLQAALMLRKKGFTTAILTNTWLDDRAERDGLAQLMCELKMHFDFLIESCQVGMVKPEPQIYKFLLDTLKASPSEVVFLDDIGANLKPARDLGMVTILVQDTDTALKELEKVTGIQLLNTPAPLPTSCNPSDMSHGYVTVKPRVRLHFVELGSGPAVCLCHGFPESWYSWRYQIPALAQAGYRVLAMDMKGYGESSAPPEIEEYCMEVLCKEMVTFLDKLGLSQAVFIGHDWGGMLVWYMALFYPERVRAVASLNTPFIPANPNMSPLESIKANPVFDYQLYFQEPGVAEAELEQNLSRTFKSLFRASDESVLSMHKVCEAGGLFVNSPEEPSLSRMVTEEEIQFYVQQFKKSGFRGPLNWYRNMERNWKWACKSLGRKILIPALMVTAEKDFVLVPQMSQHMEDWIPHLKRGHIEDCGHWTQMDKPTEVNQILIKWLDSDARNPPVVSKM
sEH activator = activators of human soluble epoxide hydrolase. P34913. purified human sEH enzymatic activity, activator screen. activation, % at 2 µM. 0.04% of 91,000 active. AID 717; in the data active = activation above about 37%
Yeast life ext = yeast lifespan extension; S. cerevisiae growth with nicotinamide, OD615; deaD strain in restrictive glucose medium; inhibition of the nicotinamide effect, % at 10 µM; 0.68% of 130,000 active; AID 775;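 active = inhibition above a set limit, placed 3 SD over the median of all compounds, cut at about 26% in these data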;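 note: 0% = nicotinamide-treated wells and 100% = cells grown without nicotinamide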
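Assay system: engineered S. cerevisiae DeaD replicative-lifespan strain, galactose-grown log-phase cells; Buffer or medium: CSMM-D glucose medium, restrictive; Probe or stimulus: nicotinamide 1.5 mM; Compound: single dose 10 µM compound, 0.25% DMSO; Schedule: 4 h preincubation then 48 h treatment at 30 °C; Technique: OD615 measurement.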
SDO1 yeast rescue = sdo1-depleted yeast growth rescue; S. cerevisiae sdo1-depleted JHY4D growth rescue, OD600 30 h; stronger effect = higher value; pdr5 snq2 efflux-pump mutant strain; z-score at 10 µM; 0.21% of 140,000 active;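 active = z-score above 3 at both the 24 hr and the 30 hr optical density reads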;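 note: z-score against mean and SD of all compound wells on the same plate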
An asterisk follows results filed as active; / = no result given; [ ] = remark or other dose.

SMILES	Measles CPE	Yeast growth inh	sEH inhibitor	sEH activator	Yeast life ext	SDO1 yeast rescue
Cc1cccc(CSc2cccc3cccnc23)c1	4	96*	3	-4	-12	-1.4
Cc1cccc(C(C)Nc2ccc([N+](=O)[O-])cn2)c1 (stereo not drawn)	43*	-7	-8	6	-2	-1.5
CCOC(=O)c1c(NC(=O)c2ccccc2Br)sc2c1CCc1ccccc1-2	19	-60	1	-1	-8	0.02
Clc1ccc(-c2nnn(Cc3nc4ccccc4s3)n2)cc1	13	-49	-12	14	-9	-0.6
Oc1ccc2ccccc2c1C=Nc1ccc(N2CCOCC2)cc1	9	-16	-6	3	49*	-0.05
Cc1onc(-c2c(F)cccc2Cl)c1C(=O)Nc1nnc(C2CC2)s1	1	-21	10	-12	-9	0.03
CC(C)c1onc(C(=O)N2CCCCC2)c1[N+](=O)[O-]	9	-48	/	/	6	0.36
COc1cc(NC(=S)N2CCN(c3ccccn3)CC2)cc(OC)c1	31*	-16	/	/	2	0.92
O=C(Nc1cccc(C(F)(F)F)c1)c1cc(-c2ccc(F)cc2)on1	2	-31	3	-5	1	-1.2
COc1cccc(-n2c(Cc3cc(=O)[nH]c(=O)[nH]3)nnc2SCC(=O)NC2CCCC2)c1	50*	-7	-26	27	-5	0.83
N#CC1=C(N)OC2=C(C(=O)CC(c3ccccc3)C2)C1c1ccoc1 (stereo not drawn)	30*	-32	/	/	21	-0.63
C=CCn1c(C)cc(C(=O)CSc2nc3ccccc3c(=O)[nH]2)c1C	6	-61	-19	14	69*	-2.8
CCc1cccc2c(C(=O)CCl)c[nH]c12	26	-24	/	/	-7	-0.95
COc1cccc2c(=O)c3c(cnn3C)n(C)c12	9	74*	0	3	-20	2.3
COc1cc(Br)cc(-c2nc3c(c(=O)[nH]c(=O)n3Cc3ccccc3)n2C)c1O	4	-43	/	/	63*	-0.17
O=C(O)c1ccc2c(c1)-c1nc3ccccc3n1C2=O	30	-25	10	-12	2	1.2
CC(C)(C)C(=O)Nc1ccnc(-c2cccnc2)n1	6	-27	9	-7	-14	0.48
CCC(=O)Nc1nc2ccc(S(C)(=O)=O)cc2s1	52*	-4	-6	12	/	2.2
COc1ccc(/C=C/C(=O)C2C(=O)C=C(C)OC2=O)cc1O (stereo not drawn)	33	-3	/	/	44*	0.01
COc1cccc(/C=N/n2c(-c3ccco3)nc3ccccc3c2=O)c1OC	42	10	/	/	-1	-0.34
CCCNc1ncnc2c1cnn2-c1ccc(OC)cc1	9	-11	/	/	-15	1.8[15.7 µM]
COc1ccc(C(=O)N2CCN(c3ccc([N+](=O)[O-])c(-n4nc(C)cc4C)c3)CC2)cc1	23*	-53	/	/	3	-0.04
O=C(CCSc1ccc(Cl)cc1)NC12CC3CC(CC(C3)C1)C2	1	-44	81*	-80	25	-1.1
Cc1cc(=O)oc2cc(OC(=O)CCCCCN3C(=O)c4ccccc4C3=O)ccc12	5	-50	/	/	32*	0.66
Cc1cc(C)cc(OCc2nnc(SCC(=O)OC(C)C)o2)c1	15	-26	10	-12	2	-0.1
SMILES	Measles CPE	Yeast growth inh	sEH inhibitor	sEH activator	Yeast life ext	SDO1 yeast rescue
O=C(CN1CCN(c2ncc(C(F)(F)F)cc2Cl)CC1)NCCNc1ncc(C(F)(F)F)cc1Cl	4	93*	10	-8	-25	-2.7
O=Nc1ccc(NOC(=O)c2ccccc2Br)cc1	28*	-32	/	/	-2	-1.3
CCC(C(=O)OCC(=O)Nc1cc(Cl)cc(Cl)c1)c1ccccc1 (stereo not drawn)	5	-63	/	/	2	-0.98
O=C(COc1ccc([N+](=O)[O-])cc1)N(Cc1ccccc1)Cc1ccccc1	32*	-24	/	/	44	-1.6
COc1ccc2c(c1)c1nnc(SCC(=O)N3C(C)CCCC3C)nc1n2C (stereo not drawn)	14	-40	-4	4	-3	-1.1
COc1cccc(N/C(N)=N/c2nc(C(F)(F)F)cc(=O)[nH]2)c1	6	-2	/	/	-1	-0.14
N#CCc1ccc(NS(=O)(=O)c2ccc(C3CCCCC3)cc2)cc1	25	-45	/	/	0	-0.48
O=C(Nc1ccccc1SCC1CSc2nc3ccccc3c(=O)n21)c1ccccc1 (stereo not drawn)	4	-71	4	-2	-8	0.87
COc1ccc(C2=NOC3(CC(=O)N(c4ccc5ccccc5c4)C3=O)C2)c(OC)c1 (stereo not drawn)	/	-37	-3	4	0	0
CCOc1ccc(NC(=O)N2CCC(C(=O)c3ccc(F)cc3)CC2)cc1	7	-23	35	-34	-23	0.13
O=C(CC(CC(=O)c1ccccc1)C(=O)O)c1ccccc1	4	-17	-5	6	13	0.16
CCCCSC(=S)N(C)C1CCS(=O)(=O)C1 (stereo not drawn)	3	-9	7	-6	-5	0.3
Nc1[nH]c(N=NC(=O)c2ccccc2)c2ccccc12	19	-20	/	/	-3	0.41
O=C(CSC1=NCCS1)N1CCN(c2ccc(Cl)cc2)CC1	15	51*	6	-6	-24	0.52
CSc1ncc(Cl)c(C(=O)Nc2nnc(SC/C=C/c3ccccc3)s2)n1	51*	11	-1	-1	-7	-0.27
Cc1cc(Oc2ccc(Cl)cc2)nc(-c2ccccc2O)n1	31*	-41	-8	11	-11	-1
COc1ccc(/C=C2\CCCc3c2nc2ccccc2c3C(=O)OCC(=O)c2c(N)n(C)c(=O)n(C)c2=O)cc1	12	-51	/	/	1	0.43
c1ccc2c(c1)C(=Nn1cnnc1)c1ccccc1-2	3	54*	3	0	-19	1.1
COc1cccc(C(=O)Nc2nc(-c3ccc(S(=O)(=O)N4CCOCC4)cc3)cs2)c1	24	-92	12	-6	-2	-0.58
CCN(CC)S(=O)(=O)c1ccc(N=NC2=C(O)CCCC2=O)cc1	34*	7	/	/	10	-0.16
C/C(=N\NC(=O)CSCc1ccc([N+](=O)[O-])cc1)c1cccc(Br)c1	35*	-16	/	/	8	-0.53
O=C(Nc1nc(-c2cccs2)cs1)c1ccc(Cl)cc1	49*	-59	-1	0	-7	-2
Cc1n(CC(O)COC2CCCCC2)c2ccccc2[n+]1C (stereo not drawn)	29	-32	-2	6	/	0.79
COc1cc(/C=C/C(=O)OCC(=O)NCC2CCCO2)ccc1OCC#N (stereo not drawn)	19	-35	/	/	4	1.9
O=C(N[C@@H](Cc1ccccc1)C(=O)NC1CCCCCC1)c1ccco1	5	-20	80*	-80	-4	-0.37
CCCCn1c(N)c(N(CCOC)C(=O)CCc2ccc(OC)cc2)c(=O)[nH]c1=O	6	-13	/	/	4	1.2
CC(C)C(NC(=O)COc1ccccc1)C(=O)O (stereo not drawn)	44*	-43	-1	4	-2	-0.52
O=C(NCC1CCCO1)c1c(O)c2cccc3c2n(c1=O)CC3 (stereo not drawn)	55*	-41	7	-6	13	-1.3
Cc1ccc(C)c(NC(=O)CN(C)C(=O)COc2ncnc3sccc23)c1	13	-29	/	/	-2	-0.36
